# Compounds with a hit are over-represented: about 2.3% of the library has one in this group of screens.
# TRPC6 inhibitor: blocks the mouse TRPC6 cation channel | Q61143 | HEK293-TRPC6, membrane potential dye, ACh-evoked depolarization; stronger effect = lower value | B-score at 10 µM | actives 1.1% (n = 310,000) | AID 2553;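 active = B-score under library mean minus 3 SD, initial fluorescence not abnormally high, positive integrated signal ratio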;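 note: B-score derived from integrated fluorescence ratio over the kinetic read; more negative B-score means stronger inhibition of depolarization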
# Target sequence (Q61143 whole entry, looked up): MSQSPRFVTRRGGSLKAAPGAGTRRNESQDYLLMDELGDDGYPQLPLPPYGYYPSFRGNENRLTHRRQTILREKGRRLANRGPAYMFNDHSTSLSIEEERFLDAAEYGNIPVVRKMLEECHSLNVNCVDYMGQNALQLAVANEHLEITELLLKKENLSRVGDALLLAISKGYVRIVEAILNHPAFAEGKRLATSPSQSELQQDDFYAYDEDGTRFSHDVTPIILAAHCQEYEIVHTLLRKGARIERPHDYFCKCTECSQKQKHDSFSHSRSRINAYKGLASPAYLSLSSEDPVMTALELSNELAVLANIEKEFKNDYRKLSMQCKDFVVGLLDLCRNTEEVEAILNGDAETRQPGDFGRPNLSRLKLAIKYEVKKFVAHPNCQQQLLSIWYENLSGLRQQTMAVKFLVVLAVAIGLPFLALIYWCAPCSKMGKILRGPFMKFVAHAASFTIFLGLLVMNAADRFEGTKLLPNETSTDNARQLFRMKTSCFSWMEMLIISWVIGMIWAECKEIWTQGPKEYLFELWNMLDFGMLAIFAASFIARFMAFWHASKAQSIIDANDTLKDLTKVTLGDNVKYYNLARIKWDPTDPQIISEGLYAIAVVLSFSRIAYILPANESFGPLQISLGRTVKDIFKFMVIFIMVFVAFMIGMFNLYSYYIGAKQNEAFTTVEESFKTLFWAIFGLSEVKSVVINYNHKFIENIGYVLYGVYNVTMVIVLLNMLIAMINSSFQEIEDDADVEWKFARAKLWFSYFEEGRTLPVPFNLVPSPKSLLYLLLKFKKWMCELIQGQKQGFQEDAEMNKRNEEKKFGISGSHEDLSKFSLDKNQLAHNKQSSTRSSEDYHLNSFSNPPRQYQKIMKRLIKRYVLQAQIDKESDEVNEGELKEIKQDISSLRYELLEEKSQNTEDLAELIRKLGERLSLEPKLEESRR
# Yeast superoxide: yeast age-related superoxide inhibition as caloric restriction mimetic. S. cerevisiae aged cells, superoxide DHE fluorescence; stronger effect = lower value. superoxide response (% of plate mean), % at 10 µM. actives 0.18% (n = 330,000);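 active = superoxide response under a set limit, about three screen SD below normal, cut at about 65% in these data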;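 note: yeast aged for seven days with compound at 30 °C before DHE staining; 100% = average MFI of all compound-treated wells on the plate with controls excluded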
# TRPC6 act: activators of mouse TRPC6 channel; Q61143; HEK293-TRPC6 membrane potential dye fluorescence; stronger effect = higher value; B-score at 10 µM; actives 0.13% (n = 310,000);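 active = B-score of the integrated fluorescence ratio above library mean plus 3 SD, and starting fluorescence ratio within library mean plus 5 SD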;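 note: higher score means more depolarization so channel activation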
# TRPC4 potent: allosterically enhances the mouse TRPC4 cation channel. Q9QUQ5. HEK293 TRPC4beta/mu-opioid, DAMGO EC20, Fluo-4 Ca2+ flux; stronger effect = higher value. B-score at 10 µM. actives 0.42% (n = 310,000);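 active = B-score of calcium response area above 5 SD of library B-scores, with initial fluorescence ratio within 5 SD of library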;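 note: B-score of integrated fluorescence ratio over time as area under calcium response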
# TRPC4 block: inhibitors of mouse TRPC4 channel; Q9QUQ5; B-score at 10 µM; HEK293 TRPC4beta/mu-opioid, DAMGO-evoked Fluo4 calcium flux; stronger effect = lower value; actives 0.39% (n = 300,000);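 active = B-score over 3 SD under the library average, no early fluorescence shift, positive overall ratio signal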
#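 Signal: kinetic Fluo4 fluorescence imaging of calcium influx. Material: stable TRPC4beta/mu-opioid receptor HEK293 cells. Probe or stimulus: DAMGO in two steps, submaximal then maximal.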
# TRPC4 agonist: opens the mouse TRPC4 cation channel; B-score at 10 µM; HEK293 TRPC4beta/mu-opioid, Fluo4 calcium fluorescence; stronger effect = higher value; AID 2237; actives 0.49% (n = 310,000);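 active = B-score above 5 SD of library B-scores, and initial fluorescence ratio not above library mean plus 5 SD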;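 note: positive B-score marks a calcium rise read as TRPC4 activation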
#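 Assay system: HEK293 cells stably co-expressing mouse TRPC4beta and mu-opioid receptor / Timing: Fluo4 dye loading 45 min at room temperature, 110 s recording / Signal: Fluo4 calcium-sensitive dye fluorescence, kinetic, 1 Hz baseline / Read-out: integrated baseline-normalised fluorescence ratio, converted to per-well B score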
# TRPC4 sel inh 2: second selectivity test of TRPC6 inhibitors: effect on mouse TRPC4 | shares compounds with TRPC6 inhibitor | HEK293 TRPC4/MOR, membrane potential dye fluorescence; channel activated by saturating DAMGO dose | inhibition, % at 10 µM | actives 42% (n = 920) | AID 2776;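 active = compounds whose fluorescence signal differed from control wells by over 3 SD, either direction, in both duplicate plates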
# TRPC4 spec: mouse TRPC4 off-target activity of TRPC6 inhibitors; shares compounds with TRPC6 inhibitor; activity change, negative = inhibition, % at 10 µM; HEK293 TRPC4/mu-opioid, membrane potential fluorescence; actives 61% (n = 920);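 active = rise or fall in signal beyond 3 SD of buffer-only wells in both replicate plates, either sign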;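 note: integrated kinetic ratio of fluorescence range over baseline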
# HEK293 MPD ctr 2-1: second check of TRPC6 inhibitor effects in parental HEK293 cells. shares compounds with TRPC6 inhibitor. parental HEK293 membrane potential dye fluorescence; maximal acetylcholine challenge after compound addition. signal change vs control, % at 10 µM. actives 31% (n = 920);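 active = membrane potential signal moving either way by over 3 SD of the maximum-effect control, in both duplicate plates, meaning non-specific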
# HEK293 MPD ctr-1: counter-screen for TRPC6 inhibitors: effect in parental HEK293 cells; AID 2780; membrane potential signal change, % at 10 µM; parental HEK293 membrane potential dye fluorescence; actives 60% (n = 920); shares compounds with TRPC6 inhibitor;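 active = membrane potential signal shifting up or down by more than 3 SD of buffer-only wells, on both duplicate plates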
# HEK293 MPD ctr-2: parental HEK293 nonspecific activity of TRPC6 modulators. shares compounds with TRPC6 inhibitor. membrane potential dye fluorescence. membrane potential signal change, % at 10 µM. actives 51% (n = 2,400). AID 488924;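 active = membrane potential signal moves up or down beyond 5 SD from buffer-only wells, on both duplicate plates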
# HEK293 MPD ctr 2-2: second counter-screen for TRPC6 modulators: effect in parental HEK293 cells; shares compounds with TRPC6 inhibitor; membrane potential dye fluorescence; after compound, maximal acetylcholine stimulation; inhibition, % at 10 µM; actives 14% (n = 2,400); AID 488926;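 active = membrane potential signal drops by more than 5 SD from the mean control signal, in both duplicate plates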;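 note: plate controls were acetylcholine ECmax control wells for no effect and buffer only wells for full effect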
# TRPC4/MOR mod: mouse TRPC4 off-target activity of TRPC6 modulators; shares compounds with TRPC6 inhibitor; actives 69% (n = 2,400); AID 488927; HEK293 TRPC4/mu-opioid, membrane potential fluorescence; percent change from control (negative = decrease, positive = increase), % at 10 µM;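 active = membrane potential signal moved up or down beyond 5 SD of buffer control wells, in both duplicate plates, actives on both sides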;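 note: plate controls were assay buffer wells for no effect and DAMGO maximal-effect wells for full effect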
# TRPC4 ctr inh 2: mouse TRPC4 off-target activity of TRPC6 modulators, second screen; shares compounds with TRPC6 inhibitor; HEK293 TRPC4/mu-opioid, membrane potential dye fluorescence; stimulated with maximal-effect DAMGO; inhibition, % at 10 µM; actives 55% (n = 2,400); AID 488928;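 active = drop in membrane potential signal beyond 5 SD of the control wells in both duplicate plates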;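 note: TRPC4 counter screen for TRPC6 hits run under conditions tuned for TRPC6 not TRPC4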
# TRPC6 inh conf: confirmation of mouse TRPC6 inhibitors; shares compounds with TRPC6 inhibitor; actives 43% (n = 3,300); inhibition, % at 10 µM; HEK293-TRPC6, membrane potential dye, ACh-evoked depolarization;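 active = fluorescence ratio falls more than 5 SD below the full-stimulation control mean, in both duplicate runs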;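 note: integrated fluorescence ratio of peak minus minimum over baseline after agonist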
# TRPC6 act confirm: mouse TRPC6 activator confirmation | AID 488961 | HEK293-TRPC6 membrane potential dye fluorescence, FDSS | actives 11% (n = 2,800) | shares compounds with TRPC6 inhibitor | activation, % at 10 µM;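 active = ratio signal rise beyond 5 SD above unstimulated control wells' mean, seen in both duplicate runs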;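 note: plate controls were buffer EC0 wells for no effect and acetylcholine ECmax response for full effect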
# * hit, by the source's call; i = inactive; nt = no result shown; + = active, no number.
SMILES,TRPC6 inhibitor,Yeast superoxide,TRPC6 act,TRPC4 potent,TRPC4 block,TRPC4 agonist,TRPC6 inh conf,TRPC6 act confirm,others
CN(Cc1cccc(F)c1)C(=O)c1ccccc1Sc1ccccc1C#N,i,99.7,i,i,i,i,nt,nt,
COc1ccc(N2CCc3c(C)nc4c(OC)cc(OC)cc4c32)c(OC)c1,i,110.3,i,i,i,i,nt,nt,
N#Cc1c2c(c(NCCCN3CCOCC3)n3c1nc1ccccc13)CCC2,-6*,104.0,i,i,i,i,46.5%*,i,HEK293 MPD ctr-2=-173.0%*;HEK293 MPD ctr 2-2=70.5%*;TRPC4/MOR mod=-35.5%*;TRPC4 ctr inh 2=51.5%*
Cc1ccc(S(=O)(=O)Nc2ccc(S(=O)(=O)N3CCOCC3)cc2)cc1[N+](=O)[O-],i,104.5,i,i,i,i,nt,nt,
Cn1nc(C(C)(C)C)c([N+](=O)[O-])c1C(=O)NC(C)(C)C,i,102.0,i,i,i,i,nt,nt,
COc1ccccc1NC(=O)c1cc(N)cc(C(=O)Nc2ccccc2OC)c1,i,100.6,i,i,i,i,nt,nt,
CCN1CCN(C(=O)C2CCC(CNS(=O)(=O)c3ccc(NC(C)=O)cc3)CC2)CC1 (stereo not given),i,94.6,i,i,i,i,nt,nt,
CCOc1ccc(/C=C/c2nc(C#N)c(NCCCN(C)C)o2)cc1,-5.47*,90.3,i,i,i,i,38.5%*,i,HEK293 MPD ctr-2=i;HEK293 MPD ctr 2-2=i;TRPC4/MOR mod=i;TRPC4 ctr inh 2=55.5%*
CC(C)(C)NC(=S)NC(=O)C12CCC3CC(CC(C3)C1)C2,i,78.6,i,i,i,i,nt,nt,
CC(C)(C)C(=O)Nc1ccc(S(=O)(=O)c2ccc(NC(=O)C(C)(C)C)cc2)cc1,i,108.0,i,i,i,i,nt,nt,
COc1ccccc1Nc1c2ccccc2nc2ccccc12,-6.73*,89.4,i,i,i,i,50.0%*,i,HEK293 MPD ctr-2=-182.0%*;HEK293 MPD ctr 2-2=i;TRPC4/MOR mod=-35.5%*;TRPC4 ctr inh 2=68.5%*
COc1cc(/C=C(\C#N)c2nc3ccccc3o2)ccc1O,i,144.9,63*,i,i,78*,i,361.5%*,HEK293 MPD ctr-2=+;HEK293 MPD ctr 2-2=i;TRPC4/MOR mod=290.0%*;TRPC4 ctr inh 2=i
COCC(C)OC(=O)c1c(N)n(CC(C)C)c2nc3ccccc3nc12 (stereo not given),i,101.2,i,i,i,i,nt,nt,
COc1cc(/C=C2\SC(=O)N(CCN)C2=O)ccc1OS(=O)(=O)c1cc(C)ccc1C,-7.22*,nt,i,i,i,i,i,i,TRPC4 sel inh 2=i;TRPC4 spec=i;HEK293 MPD ctr 2-1=i;HEK293 MPD ctr-1=i
CN1C(=O)c2cccc3c(N(C)C)ccc(c23)C1=O,i,90.5,18.6*,i,i,i,nt,234.5%*,HEK293 MPD ctr-2=927.0%*;HEK293 MPD ctr 2-2=+;TRPC4/MOR mod=143.5%*;TRPC4 ctr inh 2=57.5%*
C[n+]1ccccc1/C=C/c1ccc([N+](=O)[O-])cc1,-7.27*,99.2,i,i,i,i,64.5%*,i,HEK293 MPD ctr-2=-249.5%*;HEK293 MPD ctr 2-2=110.0%*;TRPC4/MOR mod=-40.5%*;TRPC4 ctr inh 2=52.0%*
Cc1[nH]nc2c1C(Cc1ccccc1)C(C#N)=C(N)O2 (stereo not given),i,102.4,i,i,i,i,nt,nt,
S=C(NNc1nc(Nc2ccccc2)nc(N2CCCCC2)n1)NC1CCCCC1,i,100.8,i,i,i,i,nt,nt,
Cc1ccc(C(=O)Nc2ccc(OCc3ccccc3)cc2)cc1[N+](=O)[O-],i,121.6,i,i,i,i,nt,nt,
Cc1cccc2nc(-c3cccnc3)c(NCCC(C)C)n12,-5.53*,98.9,i,i,i,i,41.0%*,i,HEK293 MPD ctr-2=i;HEK293 MPD ctr 2-2=i;TRPC4/MOR mod=-24.0%*;TRPC4 ctr inh 2=83.5%*
O=c1c(O)c(-c2cccs2)oc2ccccc12,i,86.5,i,i,i,i,nt,nt,
CN(CCC#N)C(=O)COC(=O)c1cccnc1Nc1ccccc1F,i,85.8,i,i,i,i,nt,nt,
CC(C)CCOC(=O)C[N+](C)(C)CCOC1CC2CCC1(C)C2(C)C (stereo not given),-5.65*,91.2,i,i,i,i,48.0%*,nt,HEK293 MPD ctr-2=155.0%*;HEK293 MPD ctr 2-2=i;TRPC4/MOR mod=34.5%*;TRPC4 ctr inh 2=34.5%*
O=C(COC(=O)CCC(=O)c1ccc(Cl)cc1)NCc1ccco1,i,102.6,i,i,i,i,nt,nt,
OCCN=c1cc(-c2ccccc2)oc2ccc(Cl)cc12,-8.79*,104.7,i,i,i,i,54.7%*,i,TRPC4 sel inh 2=67.0%*;TRPC4 spec=-28.5%*;HEK293 MPD ctr 2-1=i;HEK293 MPD ctr-1=-356.0%*
N#Cc1ccc2[nH]c(CO)c(-c3ccccc3)c2c1,-5.36*,101.1,i,i,i,i,i,i,HEK293 MPD ctr-2=-83.5%*;HEK293 MPD ctr 2-2=i;TRPC4/MOR mod=-27.0%*;TRPC4 ctr inh 2=45.0%*
